Measured values from ChEMBL document CHEMBL5108074 (J Med Chem, 2022).

Key:
[1] = Clearance in Sprague-Dawley rat blood at 1 mg/kg, iv measured upto 24 hrs by LC-MS analysis; type: ADME, organism-based; details: whole blood
Outline: (§1)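 Male Sprague-Dawley rats, two per route, single dose. IV: 1 mg/kg given as 1 mL/kg of a nominal 1 mg/mL formulation in vehicle. PO: 10 mg/kg given as 5 mL/kg of a 2 mg/mL formulation. PK parameters from noncompartmental analysis. Clearance expressed relative to rat liver blood flow of 80 mL/min/kg.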

[2] = target: T1, Cytochrome P450 1A2 (Homo sapiens, UniProt P05177); assay: Inhibition of CYP1A2 in human liver microsomes assessed as reduction in acetaminophen metabolite formation incubated for 30 mins in presence of NADPH by LC-MS/MS analysis; type: ADME, Microsome
T1 sequence (P05177 whole entry): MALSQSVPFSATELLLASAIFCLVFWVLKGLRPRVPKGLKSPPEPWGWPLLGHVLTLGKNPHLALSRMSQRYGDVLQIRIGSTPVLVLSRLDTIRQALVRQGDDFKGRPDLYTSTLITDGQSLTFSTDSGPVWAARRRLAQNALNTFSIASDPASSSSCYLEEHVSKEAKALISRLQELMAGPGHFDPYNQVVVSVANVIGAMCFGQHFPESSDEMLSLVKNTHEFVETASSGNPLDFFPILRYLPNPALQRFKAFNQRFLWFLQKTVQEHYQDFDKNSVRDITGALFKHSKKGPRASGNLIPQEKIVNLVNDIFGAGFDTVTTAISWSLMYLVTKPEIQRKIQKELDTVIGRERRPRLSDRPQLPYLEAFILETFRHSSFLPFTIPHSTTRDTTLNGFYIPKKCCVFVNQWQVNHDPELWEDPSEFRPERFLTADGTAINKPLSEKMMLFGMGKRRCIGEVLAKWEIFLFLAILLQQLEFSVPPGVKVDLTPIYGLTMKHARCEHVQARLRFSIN

[3] = target: Voltage-gated inwardly rectifying potassium channel KCNH2 (Homo sapiens, UniProt Q12809); assay: Inhibition of hERG expressed in CHO cells by whole cell patch clamp assay; type: toxicity, cell-based
Outline: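 hERG K+ current recorded by automated whole-cell patch clamp in CHO cells stably expressing hERG. Concentrations tested up to a maximum of 33 μM.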

[4] = target: Trypsin (Homo sapiens, UniProt P07477+P07478+P35030); assay: Inhibition of human trypsin preincubated for 5 mins followed by substrate addition by fluorometer analysis; type: protein assay
Outline: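 Human proteases, typically purified from plasma, preincubated with compound for 5 min. A protease-specific fluorogenic substrate was then added and cleavage followed kinetically on a fluorometer. IC50 from a four-parameter logistic fit to the normalized rate of fluorescence increase.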

[5] = Oral bioavailability in Beagle dog at 1 mg/kg measured upto 24 hrs by LC-MS analysis; type: ADME, organism-based, Canis lupus familiaris; details: in vivo
[6] = Thermodynamic solubility of the compound in FaSSIF at 1 mg/ml at pH 6.5 measured after 4 hrs; type: physicochemical; details: simulated gi fluid, pH 6.5, 4 h
Outline: (§2)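 Compound (nominal 1 or 100 mg/mL as free base) added to biorelevant medium preheated to 37 °C: FaSSGF at pH 1.6 or FaSSIF at pH 6.5. Vortexed, then shaken 4 h at 37 °C (~500 rpm). Centrifuged at 15000g for 10 min at 37 °C. Supernatant diluted and quantified against calibration standards. Crystalline material used where stated.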

[7] = target: Cytochrome P450 2C19 (Homo sapiens, UniProt P33261); assay: Inhibition of CYP2C19 in human liver microsomes assessed as reduction in 4-hydroxymephenytoin metabolite formation incubated for 30 mins in presence of NADPH by LC-MS/MS analysis; type: ADME, Microsome
[8] = target: Plasminogen (Homo sapiens, UniProt P00747); assay: Inhibition of human plasmin preincubated for 5 mins followed by substrate addition by fluorometer analysis
Outline: (§3)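 Each protease (commercial, typically purified from human plasma) was preincubated with inhibitor for 5 min, then a fluorogenic substrate specific to that enzyme was added. Cleavage was followed kinetically by fluorometry. IC50 came from a four-parameter logistic fit to the normalized rate of fluorescence increase.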

[9] = target: Kallikrein-1 (Homo sapiens, UniProt P06870); assay: Inhibition of human KLK1 preincubated for 5 mins followed by substrate addition by fluorometer analysis
[10] = Oral bioavailability in Sprague-Dawley rat at 10 mg/kg measured upto 24 hrs by LC-MS analysis; type: ADME, organism-based; details: in vivo; outline: as §1
[11] = Thermodynamic solubility of the compound in FaSSGF at 1 mg/ml at pH 1.6 measured after 4 hrs; type: physicochemical; details: buffer, pH 1.6, 4 h; outline: as §2
[12] = Half life in Sprague-Dawley rat at 10 mg/kg, po and 1 mg/kg, iv measured upto 24 hrs by LC-MS analysis; type: ADME, organism-based; details: in vivo; outline: as §1
[13] = Half life in Beagle dog at 1 mg/kg, po and 1 mg/kg, iv measured upto 24 hrs by LC-MS analysis; type: ADME, organism-based, Canis lupus familiaris; details: in vivo
[14] = target: Cytochrome P450 3A4 (Homo sapiens, UniProt P08684); assay: Inhibition of CYP3A4 in human liver microsomes assessed as reduction in 6beta-hydroxytestosterone metabolite formation using testosterone as substrate incubated for 30 mins in presence of NADPH by LC-MS/MS analysis; type: ADME, Microsome
[15] = target: Renin (Homo sapiens, UniProt P00797); assay: Inhibition of human renin preincubated for 5 mins followed by substrate addition by fluorometer analysis
[16] = target: Cytochrome P450 2D6 (Homo sapiens, UniProt P10635); assay: Inhibition of CYP2D6 in human liver microsomes assessed as reduction in dextrorphan metabolite formation incubated for 30 mins in presence of NADPH by LC-MS/MS analysis; type: ADME, Microsome
[17] = target: Cytochrome P450 2B6 (Homo sapiens, UniProt P20813); assay: Inhibition of CYP2B6 in human liver microsomes assessed as reduction in hydroxybupropion metabolite formation incubated for 30 mins in presence of NADPH by LC-MS/MS analysis; type: ADME, Microsome
[18] = target: Cathepsin D (Homo sapiens, UniProt P07339); assay: Inhibition of human Cathepsin D preincubated for 5 mins followed by substrate addition by fluorometer analysis
[19] = target: Cytochrome P450 2C8 (Homo sapiens, UniProt P10632); assay: Inhibition of CYP2C8 in human liver microsomes assessed as reduction in 6 alpha-hydroxypaclitaxel metabolite formation incubated for 30 mins in presence of NADPH by LC-MS/MS analysis; type: ADME, Microsome
[20] = Clearance in Beagle dog assessed as liver blood flow at 1 mg/kg, iv measured upto 24 hrs by LC-MS analysis; type: ADME, organism-based, Canis lupus familiaris; details: in vivo
[21] = target: Cathepsin G (Homo sapiens, UniProt P08311); assay: Inhibition of human Cathepsin G preincubated for 5 mins followed by substrate addition by fluorometer analysis; outline: as §3
[22] = target: Tissue-type plasminogen activator (Homo sapiens, UniProt P00750); assay: Inhibition of human tissue plasminogen activator preincubated for 5 mins followed by substrate addition by fluorometer analysis; outline: as §3
[23] = Genotoxicity in Salmonella typhimurium by non-GLP bacterial mutagenicity Ames test; type: toxicity; details: salmonella enterica subsp. enterica serovar typhimurium
[24] = Apparent permeability of the compound across apical side to basolateral side in human Caco-2 cells incubated for 1 hr by LC-MS/MS analysis; details: caco-2, 1 h
[25] = target: Coagulation factor XII (Homo sapiens, UniProt P00748); assay: Inhibition of human factor 12a preincubated for 5 mins followed by substrate addition by fluorometer analysis; outline: as §3

Sequence of Cytochrome P450 2B6 (P20813 whole entry): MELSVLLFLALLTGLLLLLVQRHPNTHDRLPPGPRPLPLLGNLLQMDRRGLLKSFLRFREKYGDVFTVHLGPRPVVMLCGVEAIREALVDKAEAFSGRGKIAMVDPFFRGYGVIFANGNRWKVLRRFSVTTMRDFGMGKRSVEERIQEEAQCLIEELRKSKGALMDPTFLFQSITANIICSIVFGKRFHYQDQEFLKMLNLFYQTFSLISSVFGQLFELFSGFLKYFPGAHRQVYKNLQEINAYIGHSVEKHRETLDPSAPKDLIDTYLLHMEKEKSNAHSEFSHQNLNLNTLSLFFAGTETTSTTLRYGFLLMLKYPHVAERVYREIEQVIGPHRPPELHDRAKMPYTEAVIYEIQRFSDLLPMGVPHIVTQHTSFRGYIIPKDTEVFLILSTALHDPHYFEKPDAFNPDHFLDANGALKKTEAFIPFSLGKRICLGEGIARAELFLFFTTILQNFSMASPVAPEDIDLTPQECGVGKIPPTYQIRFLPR
Sequence of Tissue-type plasminogen activator (P00750 whole entry): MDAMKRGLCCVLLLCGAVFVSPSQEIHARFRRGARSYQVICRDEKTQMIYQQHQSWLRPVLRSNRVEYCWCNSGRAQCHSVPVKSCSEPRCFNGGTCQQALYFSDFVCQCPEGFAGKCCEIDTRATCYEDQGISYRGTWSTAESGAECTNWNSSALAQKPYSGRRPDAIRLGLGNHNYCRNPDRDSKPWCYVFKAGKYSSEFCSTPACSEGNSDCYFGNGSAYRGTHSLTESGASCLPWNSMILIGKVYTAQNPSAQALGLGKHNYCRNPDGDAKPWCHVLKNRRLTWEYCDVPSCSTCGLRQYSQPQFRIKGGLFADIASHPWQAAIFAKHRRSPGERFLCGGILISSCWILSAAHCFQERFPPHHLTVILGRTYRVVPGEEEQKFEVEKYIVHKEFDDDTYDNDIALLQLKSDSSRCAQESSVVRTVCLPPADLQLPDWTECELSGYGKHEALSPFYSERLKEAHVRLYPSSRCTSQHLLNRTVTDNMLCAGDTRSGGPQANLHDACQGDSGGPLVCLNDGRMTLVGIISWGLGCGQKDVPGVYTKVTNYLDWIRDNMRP
Sequence of Cytochrome P450 2C8 (P10632 whole entry): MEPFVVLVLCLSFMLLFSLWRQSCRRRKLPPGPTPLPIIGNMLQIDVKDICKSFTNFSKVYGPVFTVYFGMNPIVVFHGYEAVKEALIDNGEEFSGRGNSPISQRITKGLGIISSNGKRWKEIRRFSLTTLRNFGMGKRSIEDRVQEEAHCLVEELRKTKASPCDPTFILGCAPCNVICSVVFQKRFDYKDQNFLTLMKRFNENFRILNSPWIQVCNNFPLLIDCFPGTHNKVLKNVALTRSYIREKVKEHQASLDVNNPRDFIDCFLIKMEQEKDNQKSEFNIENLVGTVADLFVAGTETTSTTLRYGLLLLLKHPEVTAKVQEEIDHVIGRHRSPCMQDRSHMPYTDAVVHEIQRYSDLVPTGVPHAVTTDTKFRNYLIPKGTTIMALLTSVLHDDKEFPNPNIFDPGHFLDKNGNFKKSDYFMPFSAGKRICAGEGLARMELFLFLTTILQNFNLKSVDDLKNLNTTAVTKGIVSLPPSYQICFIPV
Sequence of Cytochrome P450 2D6 (P10635 whole entry): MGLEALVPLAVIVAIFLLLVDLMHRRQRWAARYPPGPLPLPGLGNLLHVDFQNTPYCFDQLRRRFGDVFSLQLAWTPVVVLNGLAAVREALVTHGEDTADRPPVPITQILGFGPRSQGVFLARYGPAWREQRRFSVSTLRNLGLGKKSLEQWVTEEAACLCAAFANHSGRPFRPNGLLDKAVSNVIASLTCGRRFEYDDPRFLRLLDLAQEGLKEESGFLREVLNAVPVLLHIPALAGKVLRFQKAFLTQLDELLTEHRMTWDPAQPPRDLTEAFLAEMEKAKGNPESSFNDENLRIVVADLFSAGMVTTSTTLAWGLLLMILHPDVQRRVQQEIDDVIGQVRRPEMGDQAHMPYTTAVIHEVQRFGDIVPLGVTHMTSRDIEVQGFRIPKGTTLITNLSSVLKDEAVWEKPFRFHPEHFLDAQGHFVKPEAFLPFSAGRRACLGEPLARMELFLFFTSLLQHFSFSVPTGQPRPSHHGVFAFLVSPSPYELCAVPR
Sequence of Renin (P00797 whole entry): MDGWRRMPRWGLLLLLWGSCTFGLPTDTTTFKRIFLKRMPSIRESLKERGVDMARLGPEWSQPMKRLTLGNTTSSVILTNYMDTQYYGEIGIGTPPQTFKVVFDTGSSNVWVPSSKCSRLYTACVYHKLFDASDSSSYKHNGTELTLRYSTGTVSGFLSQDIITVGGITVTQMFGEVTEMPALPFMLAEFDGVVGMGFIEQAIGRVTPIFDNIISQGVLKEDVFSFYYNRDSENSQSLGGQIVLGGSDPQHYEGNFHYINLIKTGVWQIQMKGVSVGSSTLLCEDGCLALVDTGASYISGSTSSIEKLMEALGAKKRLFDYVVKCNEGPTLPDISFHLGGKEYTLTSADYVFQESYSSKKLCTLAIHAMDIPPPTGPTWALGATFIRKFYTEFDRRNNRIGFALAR
Sequence of Cathepsin D (P07339 65-162 limits assumed): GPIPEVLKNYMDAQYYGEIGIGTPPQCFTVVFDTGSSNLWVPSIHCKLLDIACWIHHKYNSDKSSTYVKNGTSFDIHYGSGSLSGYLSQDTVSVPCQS
Sequence of Cathepsin D (P07339 169-412 limits assumed): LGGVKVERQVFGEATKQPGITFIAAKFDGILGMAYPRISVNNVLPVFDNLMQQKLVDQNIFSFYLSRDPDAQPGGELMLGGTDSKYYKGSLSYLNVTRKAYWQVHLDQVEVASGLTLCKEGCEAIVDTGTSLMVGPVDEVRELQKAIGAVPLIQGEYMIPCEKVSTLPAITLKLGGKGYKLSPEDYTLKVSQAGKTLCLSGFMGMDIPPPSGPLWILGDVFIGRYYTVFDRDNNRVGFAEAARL
Sequence of Cytochrome P450 2C19 (P33261 whole entry): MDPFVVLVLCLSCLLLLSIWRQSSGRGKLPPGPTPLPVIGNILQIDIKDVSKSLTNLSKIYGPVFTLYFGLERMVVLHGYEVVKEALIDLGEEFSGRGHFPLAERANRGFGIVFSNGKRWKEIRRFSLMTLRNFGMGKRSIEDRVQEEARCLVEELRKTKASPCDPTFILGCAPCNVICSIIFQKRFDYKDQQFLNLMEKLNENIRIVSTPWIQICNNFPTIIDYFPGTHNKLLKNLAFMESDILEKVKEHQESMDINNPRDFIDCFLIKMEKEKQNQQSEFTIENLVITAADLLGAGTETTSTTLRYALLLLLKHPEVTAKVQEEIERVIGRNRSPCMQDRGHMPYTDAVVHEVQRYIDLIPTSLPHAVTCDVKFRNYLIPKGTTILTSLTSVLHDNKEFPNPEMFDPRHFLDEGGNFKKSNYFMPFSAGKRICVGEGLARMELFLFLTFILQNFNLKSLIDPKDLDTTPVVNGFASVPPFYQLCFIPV
Sequence of Voltage-gated inwardly rectifying potassium channel KCNH2 (Q12809 whole entry): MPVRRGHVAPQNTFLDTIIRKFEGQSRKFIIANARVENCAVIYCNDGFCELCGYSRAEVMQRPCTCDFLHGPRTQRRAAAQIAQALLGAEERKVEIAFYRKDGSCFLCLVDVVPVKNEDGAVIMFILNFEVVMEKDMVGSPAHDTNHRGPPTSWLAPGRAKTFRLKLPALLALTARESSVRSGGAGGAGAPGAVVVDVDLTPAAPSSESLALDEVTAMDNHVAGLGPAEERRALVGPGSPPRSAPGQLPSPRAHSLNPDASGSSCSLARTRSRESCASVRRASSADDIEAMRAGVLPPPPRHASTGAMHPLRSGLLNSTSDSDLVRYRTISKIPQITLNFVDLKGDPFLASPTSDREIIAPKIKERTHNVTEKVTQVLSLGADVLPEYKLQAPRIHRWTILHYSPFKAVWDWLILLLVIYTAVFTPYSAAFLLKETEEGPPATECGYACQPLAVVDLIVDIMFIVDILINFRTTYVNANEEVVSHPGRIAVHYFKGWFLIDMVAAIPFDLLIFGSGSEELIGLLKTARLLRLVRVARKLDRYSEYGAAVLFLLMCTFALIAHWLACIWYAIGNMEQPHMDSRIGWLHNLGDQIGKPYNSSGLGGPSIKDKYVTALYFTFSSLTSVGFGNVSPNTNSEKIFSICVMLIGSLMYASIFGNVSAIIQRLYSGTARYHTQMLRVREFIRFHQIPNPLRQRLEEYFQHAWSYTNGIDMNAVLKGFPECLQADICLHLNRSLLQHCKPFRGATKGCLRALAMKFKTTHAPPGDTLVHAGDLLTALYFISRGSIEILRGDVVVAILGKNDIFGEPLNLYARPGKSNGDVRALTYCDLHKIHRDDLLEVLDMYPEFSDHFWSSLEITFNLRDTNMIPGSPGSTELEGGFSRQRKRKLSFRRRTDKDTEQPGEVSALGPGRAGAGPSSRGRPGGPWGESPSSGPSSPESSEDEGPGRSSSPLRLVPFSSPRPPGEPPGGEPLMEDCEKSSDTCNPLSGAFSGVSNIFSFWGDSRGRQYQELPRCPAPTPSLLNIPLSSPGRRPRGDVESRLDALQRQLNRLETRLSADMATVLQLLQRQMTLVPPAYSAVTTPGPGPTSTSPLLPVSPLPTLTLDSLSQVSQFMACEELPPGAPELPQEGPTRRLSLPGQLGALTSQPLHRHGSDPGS
Sequence of Cytochrome P450 3A4 (P08684 whole entry): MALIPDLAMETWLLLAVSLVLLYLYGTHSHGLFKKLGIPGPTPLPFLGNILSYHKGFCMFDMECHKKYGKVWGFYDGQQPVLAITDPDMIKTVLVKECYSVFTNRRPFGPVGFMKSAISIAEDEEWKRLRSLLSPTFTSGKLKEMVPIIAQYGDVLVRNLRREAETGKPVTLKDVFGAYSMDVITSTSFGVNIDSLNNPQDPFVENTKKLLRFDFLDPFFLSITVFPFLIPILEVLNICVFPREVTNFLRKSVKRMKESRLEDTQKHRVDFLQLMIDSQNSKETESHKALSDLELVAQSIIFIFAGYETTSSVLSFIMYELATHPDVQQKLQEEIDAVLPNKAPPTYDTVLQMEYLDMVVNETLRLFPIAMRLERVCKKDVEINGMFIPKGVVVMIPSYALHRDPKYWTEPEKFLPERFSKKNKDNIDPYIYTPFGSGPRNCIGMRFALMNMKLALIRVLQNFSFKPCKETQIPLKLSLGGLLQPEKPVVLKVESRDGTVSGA

For COCc1nn(Cc2ccc(Cn3ccccc3=O)cc2)cc1C(=O)NCc1nccc(OC)c1F [SEBETRALSTAT], the clearance [1] was 1.25 L/h/kg, the IC50 [2] was > 25 µM and the IC50 [3] was > 33 µM. The IC50 [4] was > 40 µM, the F [5] was 34% and the Therm_solubility [6] was 0.22 mg/mL. The IC50 [7] was > 25 µM, the IC50 [8] was > 40 µM and the IC50 [9] was > 40 µM. The F [10] was 82%, the Therm_solubility [11] was > 1 mg/mL and the t1/2 [12] was 1 h. For the same compound, the t1/2 [13] was 1 h, the IC50 [14] was > 25 µM and the IC50 [15] was > 10 µM. For the same compound, the IC50 [16] was > 25 µM, the IC50 [17] was > 25 µM and the IC50 [18] was > 10 µM. The IC50 [19] was > 25 µM, the LBF [20] was 33% and the IC50 [21] was > 10 µM. The IC50 [22] was > 10 µM, the Activity [23] was “Non-Toxic” and the Papp [24] was 9 10^-6 cm/s. The IC50 [25] was > 40 µM.
